Test results from ChEMBL document CHEMBL4513216, “Probing the Open Global Health Chemical Diversity Library for Multistage-Active Starting Points for Next-Generation Antimalarials” (ACS Infect Dis, 2020).

Experiment: Toxicity liver stage against HepG2, at 10uM
Type: cell-based
Parameters: test concentration 10 uM, cell line HepG2-A16-CD81EGFP
Details: human, HepG2-A16-CD81EGFP cells; read-out: INHIBITION
How it was run: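 Uninfected HepG2-A16-CD81EGFP cells, 3 × 10^3 per well, 1536-well, plated on prespotted compound at 10 μM final, parasite-free screening media added to match infected plates; puromycin 10 μM positive, DMSO 0.5% negative; run in parallel with 48 h PbLuc assay at 37 °C, 5% CO2; viability by CellTiter-Glo luminescence, normalized to controls.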

SMILES	cytotoxicity at 10 µM
CCCc1noc(CCC(=O)N2CCCC2c2ccsc2)n1 (configuration not stated)	-11%
Cn1ccnc1CN1CCC(c2ccnc(-c3cccc(O)c3)c2)C1 (configuration not stated)	6.52%
COc1ccc(CCNC(=O)C2CCCOC2)c(Cl)c1 (configuration not stated)	0.0357%
Cc1ccc(NC(=O)N2CCCC(O)C2)c(Br)c1 (configuration not stated)	7.72%
O=C1CCC(C(=O)NCCOc2cccc(Cl)c2Cl)CN1 (configuration not stated)	4.48%
CCc1nc(C)c([C@H]2CN(C)C[C@@H]2C(=O)NCc2ccccc2OC)[nH]1	0.15%
CC(=O)N1CCCN(C(=O)NCCOc2ccc3c(c2)OCO3)CC1	-14.9%
Cc1cc(S(=O)(=O)N2CCOCC2C#N)ccc1F (configuration not stated)	57.3%
CC1(Cc2ccc3c(c2)OCO3)CCCN(S(=O)(=O)N2CCCC2)C1 (configuration not stated)	-0.788%
O=C(OCc1cccc(F)c1)c1cccc(C(=O)N2CCCC2)n1	-1.6%
CN(Cc1ncc[nH]1)c1nc(-c2ccccn2)nc2c1CCNCC2	-0.796%
O=C1CSC(c2ccsc2)c2sccc2N1 (configuration not stated)	2.19%
CC(C)n1ccnc1CN1CCCN(C(=O)c2cnc[nH]2)CC1	-11.9%
COCCN(Cc1ccc(C)o1)C(=O)Nc1nnc2ccccn12	-1.59%
COCCOc1ccc(CNC2CCc3ncnn3C2)cc1OC (configuration not stated)	-7.2%
O=C(Cc1cccs1)NCC1(O)CCSCC1	-10.5%
Cc1ccnc(N2CCN(Cc3ccccc3)CC(O)C2)c1 (configuration not stated)	-1.88%
CN1CCN(Cc2cccnc2)C(=O)C12CCN(CC1CCOC1)CC2 (configuration not stated)	-106%
CCOC(=O)C(C)NC(=O)N1CCN(c2nc3ccccc3n2C)CC1 (configuration not stated)	3.39%
CCc1cc(NCC(N)=O)nc(N2CCCCC2)n1	9.95%
CO[C@H]1CCN(S(=O)(=O)N(C)C)[C@@H]2CN(Cc3cccnc3)C[C@H]12	11.9%

SMILES	cytotoxicity at 10 µM
Cc1noc([C@@H]2C[C@H]3OCC[C@H]3N(C(C)C)C2)n1	-125%
COCCC(=O)N1Cc2[nH]nc(COc3cccnc3)c2C1	-2.97%
O=C(O)C1(Cc2ccccc2Cl)CCN(c2ncnc3[nH]ccc23)CC1	11%
O=c1cc(CNCc2ccc3c(c2)OCO3)nc2ccc(Br)cn12	-2.62%
CC(C)(C)c1nc(CN2CCCC2c2nnc3ccccn23)no1 (configuration not stated)	-1.99%
O=C(c1ccc(C2CCCO2)s1)N1CCCOCC1 (configuration not stated)	-0.256%
Cc1noc([C@@H]2C[C@H](NC(=O)Nc3ccccc3)CN2C)n1	-1.89%
Cn1ccnc1C(O)(CCNCc1ccco1)C(F)(F)F (configuration not stated)	1.66%
Cn1cnnc1C1CCCN(C(=O)c2ccc3c(c2)OCCO3)C1 (configuration not stated)	-11%
Cc1csc(CN(C)C(=O)Nc2cnn(CC3CCCO3)c2)n1 (configuration not stated)	-3.28%
NS(=O)(=O)CCNC(=O)c1nnn(-c2ccc(F)cc2)c1C1CC1	-14.3%
O=C(Cc1ccccc1F)N1CCN(C(=O)c2cccc(F)c2)CC1	7.7%
COC(=O)[C@@H](NC(=O)c1snnc1-c1ccc(OC)cc1)C(C)C	4.96%
CN(C)Cc1noc2c1CN(Cc1ccc[nH]1)CC2	7.01%
c1ccc(-c2nc(CCNc3nnc(C4CCC4)o3)no2)cc1	-3.37%
Cc1cnn(C2CN(c3ccccc3S(=O)(=O)C(F)(F)F)C2)c1	11.5%
CN(C)C(=O)Cc1ccccc1NCc1cc(C#N)ccc1F	48.1%
CC(C)C(=O)NC1CC2(CCN(CC(=O)N(C)C)CC2)c2ccccc21 (configuration not stated)	-103%
CC(C)NC(=O)N1CCN(CC2CC2)CC2(CNC(=O)C2)C1 (configuration not stated)	2.52%
O=C(O)CSc1nnc(-c2ccco2)n1-c1ccccc1C(F)(F)F	3.41%
CC(=O)N1CCN(C(=O)NC(C)Cn2ccnc2)CC1 (configuration not stated)	-1.05%

SMILES	cytotoxicity at 10 µM
COc1cccc([C@@H]2CN(C3CSCCSC3)C[C@H]2C(=O)O)c1	2.95%
CCn1cnnc1CNC(=O)c1cc(Cl)ccc1I	-5.98%
Clc1cc(NCc2ccncc2)nc2[nH]ccc12	6.58%
CCC1=N[C@@]2(CC[C@@H]3CN(C(=O)NC(C)C)C[C@@H]32)C(=O)N1C	-18%
CCOCCN1CCN(Cc2csc(-c3cnn(C)c3)n2)CC1	-4.95%
Cn1nnc(NCc2ccc(-c3ccc(Br)cc3)o2)n1	-11.1%
NCC1Cc2cccc(-c3nccc(N4CCC(O)CC4)n3)c2O1 (configuration not stated)	-14.9%
CO[C@@H]1CC[C@H]2[C@H]1OCCN2C(=O)c1nn(C)c2ccccc12	1.31%
COc1ccccc1OC1(C(=O)O)CCN(c2ncnc(C)c2C)CC1	-11.2%
Cc1cc(N2CCC(N(C)C(=O)c3cccs3)CC2)nc(C)n1	6.74%
COCCOCC(=O)N1CCC2(CCCN(C3CCOCC3)C2=O)C1 (configuration not stated)	-133%
Cc1nnc(CN2CCC(c3nc4cc(Cl)ccc4o3)CC2)n1C	-3.49%
CCCN(Cc1nc(-c2ccc(F)c(OC)c2)oc1C)CC1CCCO1 (configuration not stated)	-1.03%
CN1CC2(CCN(C(=O)c3ccc4c(=O)n(C)cnc4c3)CC2)CC1=O	5.58%
CN1CCN(Cc2n[nH]c(=O)n2CC2CCCCC2)CC1	-47.9%
O=C(NCc1cc2n(n1)CCCN(Cc1ccc(Cl)s1)C2)C1CCC1	5.46%
Cc1ccn(-c2ccccc2NCc2ncc[nH]2)n1	-5.95%
CCOCC(=O)NCc1cc(Br)ccc1OC(F)F	21.9%
O=c1[nH]c2ccccc2cc1CNCCCN1CCOCC1	-17.5%
FC(F)(F)c1ccccc1CN1CCOC[C@H](Oc2cccnc2)C1	4.3%
Cc1ccccc1C1CCN(CCNC(=O)CS(C)(=O)=O)C1 (configuration not stated)	-49.5%

SMILES	cytotoxicity at 10 µM
COc1cc(OC)cc(C(=O)N(C)Cc2nnc3ccccn23)c1	-26.9%
O=C(c1cc(F)ccc1F)C1CCN(C(=O)c2ccco2)CC1	3.15%
Cc1ccc(N2CCO[C@H]3CN(Cc4cccnc4)C[C@H]32)nn1	-81.3%
Cc1cc(N(C)Cc2ncc(-c3ccccc3C(=O)O)s2)ncn1	-0.241%
CN(Cc1ccccc1)C(=O)Cn1nc(N2CCOCC2)ccc1=O	9.55%
CNc1cc(C2CCN2c2ncccn2)nc(C)n1 (configuration not stated)	1.72%
COC1CCN(CCNC(=O)NCC(C)c2cccc(C)c2)CC1 (configuration not stated)	-4.47%
COCCNC(=O)c1cc(C2CC2)nc2onc(C3CCNC3)c12 (configuration not stated)	7.55%
CC1(C)CN(C(=O)c2ccccc2-n2cncn2)CC1(C)O (configuration not stated)	-19.3%
CCCC(=O)N(C)c1cc(C#N)c2ccccc2n1	-7.55%
O=C(Nc1ccccc1)C1CN(Cc2nccs2)CC12CCOCC2 (configuration not stated)	1.61%
CCC(C)NC(=O)CS(=O)(=O)Cc1cc(Cl)c2c(c1)OCCCO2 (configuration not stated)	2.19%
CN(CCNC(=O)Nc1cnn(C)c1)Cc1ccc(F)cc1	7.72%
Cc1cc(-n2nnc(C(=O)O)c2-c2ccncc2)ccc1F	6.31%
COCCn1cnc2ccc(NC(=O)c3ccc(OC)cc3)cc2c1=O	-6.78%
N[C@@H]1CCN(Cc2ccc(-c3nc(-c4cccnc4)cc(=O)[nH]3)cc2)C1	9.48%
O=C1OCCN1CCN1CCCN(Cc2ccccc2F)CC1	-7.11%
COc1cccc(C(NCc2ccc(SC)cc2)c2nccn2C)c1 (configuration not stated)	-5.54%
Cc1nc(CNC(=O)NCC(O)c2ccc(F)cc2F)cs1 (configuration not stated)	6.5%
